We go through nine compounds from ChEMBL document CHEMBL1165942, “Synthesis and anti-inflammatory activity of new arylidene-thiazolidine-2,4-diones as PPARgamma ligands” (Bioorg Med Chem, 2010).

For experiment [1], the target named is T1, Peroxisome proliferator-activated receptor gamma (Homo sapiens, UniProt P37231).
T1 sequence (P37231 whole entry): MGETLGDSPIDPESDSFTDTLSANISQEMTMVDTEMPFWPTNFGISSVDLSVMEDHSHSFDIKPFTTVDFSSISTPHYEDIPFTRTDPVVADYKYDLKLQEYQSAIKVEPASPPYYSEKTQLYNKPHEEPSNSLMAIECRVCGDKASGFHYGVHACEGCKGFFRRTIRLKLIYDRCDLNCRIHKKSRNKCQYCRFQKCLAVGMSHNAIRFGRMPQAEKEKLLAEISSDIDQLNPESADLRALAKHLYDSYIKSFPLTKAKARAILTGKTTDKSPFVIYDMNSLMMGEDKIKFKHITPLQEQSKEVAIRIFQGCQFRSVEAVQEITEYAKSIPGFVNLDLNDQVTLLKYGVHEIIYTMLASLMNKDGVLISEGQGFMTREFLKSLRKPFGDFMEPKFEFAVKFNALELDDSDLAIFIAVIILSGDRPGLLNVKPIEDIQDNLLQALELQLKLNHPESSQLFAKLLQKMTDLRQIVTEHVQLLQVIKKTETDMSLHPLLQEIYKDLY
The experiment in a line: Displacement of [3H]rosiglitazone from human PPARgamma ligand binding domain expressed in Escherichia coli BL21 after 12 hrs by liquid scintillation counting. Summed up: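 His-tagged hPPARγ LBD purified on Co2+ affinity resin, preincubated 12 h at 4 °C with 40 nM [3H]rosiglitazone (50 Ci/mmol) in 10 mM Tris pH 8.0, 50 mM KCl, 10 mM DTT. Unlabeled ligand or DMSO vehicle added, then a further 12 h at 4 °C. Bound and free label separated on Sephadex G-25 and counted by scintillation. Results as % bound vs vehicle; Ki from concentration-dependent displacement.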
In general terms: Loss of bound radioactivity is the signal in a displacement assay; it reports binding, not function.

A further experiment concerns Mus musculus. As to the kind of experiment: Antiinflammatory activity against carrageenan-induced air pouch inflammation in po dosed mouse assessed as inhibition of leukocyte infiltration administered 1 hr before carrageenan challenge measured after 6 hrs by hemocytometry relative to untreated control.

As usually defined, the Ki is the equilibrium dissociation constant of an inhibitor or competing ligand from its target. Lower therefore signals a stronger hold on the target. Regarding `O=C1S/C(=C\c2ccc(Cl)cc2Cl)C(=O)N1Cc1c(F)cccc1Cl`, in experiment [1], the Ki came to 4 µM. Moreover, the “inhibition (INH)” value in the experiment with Mus musculus is reported as 41.6%.
As for `O=C1S/C(=C\c2ccc3c(c2)Cc2ccccc2-3)C(=O)N1Cc1cccc(Cl)c1`, in the experiment on Mus musculus, the “inhibition (INH)” value was 65.2%.
The same measure, in the same setting: the result for `COc1ccc(/C=C2\SC(=O)N(Cc3cccc(Cl)c3)C2=O)cc1` reads 42%.
As to `COc1ccc(Br)cc1/C=C1\SC(=O)N(Cc2cccc(Cl)c2)C1=O`, the “inhibition (INH)” value in the experiment on Mus musculus worked out at 47.4%.
Turning to `CS(=O)(=O)c1ccc(/C=C2\SC(=O)N(Cc3cccc(Cl)c3)C2=O)cc1`, the Ki in experiment [1] worked out at 43 µM. Besides, in the experiment on Mus musculus, the “inhibition (INH)” value was determined as 63.9%.
Regarding `CS(=O)(=O)c1ccc(/C=C2\SC(=O)N(Cc3ccccc3Br)C2=O)cc1`, the inhibition constant Ki in experiment [1] was 7.3 µM. In addition, the “inhibition (INH)” value in the experiment with Mus musculus came to 73.3%.
Consider `COc1ccc(/C=C2\SC(=O)N(Cc3cccc(Cl)c3)C2=O)cc1Br`, for which the “inhibition (INH)” value with Mus musculus is on record as 51.5%.
Consider `O=C1S/C(=C\c2ccc(-c3ccccc3)cc2)C(=O)N1Cc1cccc(Cl)c1`, for which, in experiment [1], the inhibitory constant (Ki) is 43.6 µM. Besides, the “inhibition (INH)” value in the experiment on Mus musculus is recorded as 67%.
`CN(CCOc1ccc(CC2SC(=O)NC2=O)cc1)c1ccccn1` (stereo not drawn) [ROSIGLITAZONE]: the “inhibition (INH)” value in the experiment with Mus musculus was found to be 72%.
